The values that follow come from ChEMBL document CHEMBL1155685, “Antiproliferative triterpene saponins from Trevesia palmata” (J Nat Prod, 2000).

In one experiment the test system is J774. The experiment is described as follows: Antiproliferative activity against mouse J774 cells assessed as reduction of cell growth after 72 hrs by MTT method. It is filed as cell-based. The conditions noted are these: J774, 72 h. A digest of the protocol: (§1)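 Cells (3.4 × 10^4) seeded in 96-well plates, left to adhere 2 h at 37 °C in 5% CO2. Medium replaced with fresh medium, then 1:4 serial dilutions of compound added. Incubation 72 h. MTT (5 mg/mL stock) added for 3 h. Crystals dissolved in 50% DMF/20% SDS, pH 4.5, and OD read at 620 nm. % dead cells = 100 − (OD treated/OD control)×100. IC50 taken versus control.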

In another experiment the test system is WEHI-164. As to the kind of experiment: Antiproliferative activity against mouse WEHI164 cells assessed as reduction of cell growth after 72 hrs by MTT method. It counts as functional, cell-based. The settings on record: WEHI-164, 72 h. In short, it runs like this:
as §1

The next experiment has as its system HEK293. As to the kind of experiment: Antiproliferative activity against HEK293 cells assessed as reduction of cell growth after 72 hrs by MTT method. It is filed as cell-based. The settings on record: Homo sapiens, HEK293, 72 h. A digest of the protocol: as §1

Turning to `C[C@@H]1O[C@@H](O[C@H]2[C@H](O)[C@@H](O)[C@H](OC[C@H]3O[C@@H](OC(=O)[C@]45CCC(C)(C)C[C@H]4C4=CC[C@@H]6[C@@]7(C)CC[C@H](O[C@@H]8OC[C@H](O)[C@H](O)[C@H]8O[C@@H]8O[C@H](C)[C@@H](O)[C@H](O)[C@H]8O)[C@@](C)(CO)[C@@H]7CC[C@@]6(C)[C@]4(C)CC5)[C@H](O)[C@@H](O)[C@@H]3O)O[C@@H]2CO)[C@H](O)[C@H](O)[C@H]1O`, the IC50 with J774 turned out to be 460 nM; in the experiment with WEHI-164, 1900 nM.

Turning to `C[C@@H]1O[C@@H](O[C@H]2[C@H](O)[C@@H](O)[C@H](OC[C@H]3O[C@@H](OC(=O)[C@]45CCC(C)(C)C[C@H]4C4=CC[C@@H]6[C@@]7(C)CC[C@H](O[C@@H]8OC[C@H](O)[C@H](O)[C@H]8O[C@@H]8O[C@@H](C)[C@H](O)[C@@H](O[C@@H]9O[C@H](CO)[C@@H](O)[C@H](O)[C@H]9O)[C@H]8O)C(C)(C)[C@@H]7CC[C@@]6(C)[C@]4(C)CC5)[C@H](O)[C@@H](O)[C@@H]3O)O[C@@H]2CO)[C@H](O)[C@H](O)[C@H]1O`, the IC50 was 520 nM with HEK293 and 1800 nM in the experiment with WEHI-164.

In the case of `C[C@@H]1O[C@@H](O[C@H]2[C@H](O[C@H]3CC[C@@]4(C)[C@@H](CC[C@]5(C)[C@@H]4CC=C4[C@@H]6CC(C)(C)CC[C@]6(C(=O)O)CC[C@]45C)[C@]3(C)CO)OC[C@H](O)[C@@H]2O)[C@H](O)[C@H](O[C@@H]2O[C@H](CO)[C@@H](O)[C@H](O)[C@H]2O)[C@H]1O`, in the experiment on J774, the IC50 was found to be 70 nM.

`C[C@@H]1O[C@@H](O[C@H]2[C@H](O)[C@@H](O)[C@H](OC[C@H]3O[C@@H](OC(=O)[C@]45CCC(C)(C)C[C@H]4C4=CC[C@@H]6[C@@]7(C)CC[C@H](O[C@@H]8OC[C@H](O)[C@H](O)[C@H]8O[C@@H]8O[C@@H](C)[C@H](O)[C@@H](O[C@@H]9O[C@H](CO)[C@@H](O)[C@H](O)[C@H]9O)[C@H]8O)C(C)(C)[C@@H]7CC[C@@]6(C)[C@]4(C)C[C@H]5O)[C@H](O)[C@@H](O)[C@@H]3O)O[C@@H]2CO)[C@H](O)[C@H](O)[C@H]1O`: the IC50 is 110 nM in the experiment with J774, 150 nM in the experiment on HEK293 and 240 nM with WEHI-164.

Turning to `C[C@@H]1O[C@@H](O[C@H]2[C@H](O[C@H]3CC[C@]4(C)[C@H]5CC=C6[C@@H]7CC(C)(C)CC[C@]7(C(=O)O)[C@H](O)C[C@@]6(C)[C@]5(C)CC[C@H]4C3(C)C)OC[C@H](O)[C@@H]2O)[C@H](O)[C@H](O[C@@H]2O[C@H](CO)[C@@H](O)[C@H](O)[C@H]2O)[C@H]1O`, in the experiment on J774, the IC50 was found to be 190 nM.

Consider `C[C@@H]1O[C@@H](O[C@H]2[C@H](O)[C@@H](O)[C@H](OC[C@H]3O[C@@H](OC(=O)[C@]45CCC(C)(C)C[C@H]4C4=CC[C@@H]6[C@@]7(C)CC[C@H](O[C@@H]8OC[C@H](O)[C@H](O)[C@H]8O[C@@H]8O[C@H](C)[C@@H](O)[C@H](O)[C@H]8O)C(C)(C)[C@@H]7CC[C@@]6(C)[C@]4(C)CC5)[C@H](O)[C@@H](O)[C@@H]3O)O[C@@H]2CO)[C@H](O)[C@H](O)[C@H]1O`, for which the IC50 with J774 was 100 nM; in the experiment with HEK293, 200 nM.

Regarding `C[C@@H]1O[C@@H](O[C@H]2[C@H](O[C@H]3CC[C@]4(C)[C@H]5CC=C6[C@@H]7CC(C)(C)CC[C@]7(C(=O)O[C@@H]7O[C@H](CO[C@@H]8O[C@H](CO)[C@@H](O[C@@H]9O[C@@H](C)[C@H](O)[C@@H](O[C@@H]%10O[C@H](CO)[C@@H](O)[C@H](O)[C@H]%10O)[C@H]9O)[C@H](O)[C@H]8O)[C@@H](O)[C@H](O)[C@H]7O)CC[C@@]6(C)[C@]5(C)CC[C@H]4C3(C)C)OC[C@H](O)[C@@H]2O)[C@H](O)[C@H](O[C@@H]2O[C@H](CO)[C@@H](O)[C@H](O)[C@H]2O)[C@H]1O`, the concentration for half-maximal inhibition (IC50) in the experiment with J774 worked out at 180 nM; in the experiment with HEK293, 170 nM.

For the molecule `C[C@@H]1O[C@@H](O[C@H]2[C@H](O)[C@@H](O[C@@H]3O[C@H](CO)[C@@H](O)[C@H](O)[C@H]3O)[C@H](OC[C@H]3O[C@@H](OC(=O)[C@]45CCC(C)(C)C[C@H]4C4=CC[C@@H]6[C@@]7(C)CC[C@H](O[C@@H]8OC[C@H](O)[C@H](O)[C@H]8O[C@@H]8O[C@@H](C)[C@H](O)[C@@H](O[C@@H]9O[C@H](CO)[C@@H](O)[C@H](O)[C@H]9O)[C@H]8O)[C@@](C)(CO)[C@@H]7CC[C@@]6(C)[C@]4(C)CC5)[C@H](O)[C@@H](O)[C@@H]3O)O[C@@H]2C)[C@H](O)[C@H](O)[C@H]1O`, the IC50 worked out at 100 nM with J774, 320 nM with HEK293 and 260 nM with WEHI-164.

In the case of `C[C@@H]1O[C@@H](O[C@H]2[C@H](O[C@H]3CC[C@]4(C)[C@H]5CC=C6[C@@H]7CC(C)(C)CC[C@]7(C(=O)O[C@@H]7O[C@H](CO[C@@H]8O[C@H](CO)[C@@H](O[C@@H]9O[C@@H](C)[C@H](O)[C@@H](O)[C@H]9O)[C@H](O)[C@H]8O)[C@@H](O)[C@H](O)[C@H]7O)CC[C@@]6(C)[C@]5(C)CC[C@H]4C3(C)C)OC[C@H](O)[C@@H]2O)[C@H](O)[C@H](O)[C@H]1O` [HEDERASAPONIN B], the IC50 worked out at 60 nM in the experiment with J774 and 600 nM with WEHI-164.

Turning to `Sc1ncnc2nc[nH]c12` [MERCAPTOPURINE ANHYDROUS], the half-inhibitory concentration (IC50) in the experiment on J774 worked out at 3 nM; in the experiment on WEHI-164, 17 nM.
